Series [1] deals with B6C3F1 mice. Description: Serum chemistries after 28-day dermal exposure. Format: in vivo. The following applies: 28 days. In outline:
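After 28 daily ear applications (25 μl/ear; acetone or 1.25, 2.5, 5% w/v), blood was taken by cardiac puncture about 24 h post-dose. Serum was separated by centrifugation and frozen at −20 °C, then run on a Catalyst DX chemistry analyzer for ALKP, BUN, glucose, cholesterol and ALT. There were 4–5 mice/group, with one-way ANOVA and Dunnett's post-test versus vehicle.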

Series [2] concerns IgM response to SRBC. Nature of the series: Spleen IgM response to SRBC. Format: in vivo, B6C3F1 mice. The following applies: 10 days. Summed up: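 B6C3F1 mice, 5/group, dosed topically on dorsal surface of each ear (25 μl/ear) with acetone vehicle or test compound at 0.625, 1.25, 2.5% w/v once daily for 10 consecutive days. SRBC 7.5 × 10^7 i.v. given 4 days before CO2 euthanasia. Spleen cells plated at 1:30 and 1:120 in agar/DEAE-dextran with SRBC and guinea pig complement, 3 h at 37 °C. Plaques counted per 10^6 cells and per spleen. Mean ± SE.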

Structures are written as SMILES.

For `O=S(=O)(O)C(F)(F)C(F)(F)C(F)(F)C(F)(F)C(F)(F)C(F)(F)F` [PFHxS, Perfluorohexane sulfonic acid], the “Serum ALT fold increase” value in series [1] (1.25% PFHxS dermal) worked out at 3.66 fold. Besides, in series [1] (2.5% PFHxS dermal), the “Serum ALKP fold increase” value came out at 2.11 fold and the “Serum ALT fold increase” value is reported as 2.9 fold. Also, in series [1] (2.5 and 5% PFHxS dermal), the “Serum BUN change” value is given as “decreased” and the Serum cholesterol change entry is “decreased”. In series [1] (5% PFHxS dermal), the “Serum ALKP fold increase” value turned out to be 2.61 fold, the “Serum ALKP increase” value stood at 161%, the “Serum ALT fold increase” value came out at 4.6 fold and the “Serum ALT increase” value is given as 360%. For the same compound, in series [1] (5% PFHxS dermal), the Serum cholesterol decrease was 43%, the Serum glucose decrease is 58% and the “Serum urea nitrogen (BUN) decrease” value is 34%. In addition, the Serum glucose change result in series [1] (all three PFHxS concentrations (1.25, 2.5, 5%)) is reported as “decreased”. In series [2] (1.25% PFHxS dermal), the “Decrease in specific IgM activity against SRBC (PFC/10^6 cells) vs vehicle” value is 50.7% and the “Decrease in total IgM activity against SRBC (PFC/spleen) vs vehicle” value is recorded as 57.9%. Also, in series [2] (2.5% PFHxS dermal), the “Decrease in specific IgM activity against SRBC (PFC/10^6 cells) vs vehicle” value stood at 49.9% and the “Decrease in total IgM activity against SRBC (PFC/spleen) vs vehicle” value amounted to 60.3%.
